Measured values published in ChEMBL document CHEMBL4382252, “1,4-Benzodioxane Lignans: An Efficient, Asymmetric Synthesis of Flavonolignans and Study of Neolignan Cytotoxicity and Antiviral Profiles” (J Nat Prod, 2018).

Key:
[1] = tested on: Huh7.5.1; assay: (§1) Cytotoxicity against human Huh7.5.1 cells after 72 hrs by ATPlite assay; format: cell-based; conditions: huh7.5.1, 72 h
Method in brief: (§2)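 Compounds in DMSO added to cells at a range of concentrations. ATP measured by ATPlite after 72 h. DMSO held at 0.5% final in all wells, including controls. Triplicate per concentration. CC50 obtained by log-transforming doses and fitting a variable-slope four-parameter regression.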

[2] = Selectivity index, ratio of CC50 for human Huh7.5.1 cells to IC50 for HCV JFH1 infected in human Huh7.5.1 cells; format: toxicity, cell-based; conditions: for selectivity ratio: Huh7.5.1 cells, HCV JFH1-infected Huh7.5.1 cells, read-out: Ratio CC50/IC50
[3] = tested on: Hepatitis C virus; assay: Antiviral activity against HCV JFH-1 infected in human Huh7.5.1 cells assessed as reduction in NS3/NS5A expression by Western blot analysis; format: functional, organism-based, Hepacivirus hominis
Method in brief: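 Huh7.5.1 human hepatoma cells infected with HCV (JFH-1) at MOI 0.05 for 5 h; inoculum then replaced with fresh medium containing compound, three concentrations each. DMSO solvent control ≤0.5% final. Lysates run on SDS-PAGE and Western blotted for NS3 and NS5A, reprobed for actin as loading control. IC50 estimated from pixel intensity of viral protein bands.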

[4] = as §1; format: cell-based; conditions: Huh7.5.1 cells; method in brief: as §2
[5] = Hepatitis C virus, JFH-1, Huh-7.5.1

| IC50 [3] [µM] | IC50 [3, 5] [µM] | Compound | CC50 [1] [µM] | Ratio CC50/IC50 [2] | CC50 at 72 h [4] [µM] | selectivity ratio [2] |
| --- | --- | --- | --- | --- | --- | --- |
| 80 |  | SILYMARIN | 100 | 1.25 |  |  |
|  | 20 | C=CCc1cc(OC)c2c(c1)O[C@H](c1ccc3c(c1)OCO3)[C@@H](C)O2 |  |  | > 125 | > 6.25 |
|  | 50 | COc1cc([C@@H]2Oc3cc([C@H]4Oc5cc(O)cc(O)c5C(=O)[C@@H]4O)ccc3O[C@H]2CO)ccc1O [SILYBIN B] |  |  | 68.7 | 1.37 |
|  | 60 | COc1cc(C2Oc3cc([C@H]4Oc5cc(O)cc(O)c5C(=O)[C@@H]4O)ccc3OC2CO)ccc1O (stereo not given in full) [SILIBININ] |  |  | 80 | 1.33 |
|  | 200 | COc1cc([C@H]2Oc3cc(/C=C/CO)cc(OC)c3O[C@@H]2CO)cc(OC)c1O |  |  | 464 | 2.32 |
|  | 25 | COc1cc([C@H]2Oc3cc(/C=C/C=O)cc(OC)c3O[C@@H]2C)cc(OC)c1OC |  |  | 47.6 | 1.91 |
|  | 50 | COc1cc([C@H]2Oc3cc([C@H]4Oc5cc(O)cc(O)c5C(=O)[C@@H]4O)ccc3O[C@@H]2CO)ccc1O [SILYBIN A] |  |  | 80 | 1.6 |
|  | 40 | COc1cc([C@H]2Oc3cccc(OC)c3O[C@@H]2C)cc(OC)c1OC |  |  | 50.2 | 1.25 |
|  | 50 | COc1cc([C@H]2Oc3cc(/C=C/CO)cc(OC)c3O[C@@H]2C)cc(OC)c1OC |  |  | 129 | 2.57 |
|  | 30 | C=CCc1cc(OC)c2c(c1)O[C@H](c1cc(OC)c(OC)c(OC)c1)[C@@H](C)O2 |  |  | 36.2 | 1.21 |
